Calls of active or inactive are those of the source. The rule behind the calls is not given here.
How the values were obtained:
NIH3T3 [1] = assay: Cytotoxicity against mouse 3T3 cells at 1 to 30 uM measured after 48 hrs by MTT assay relative to control; type: cell-based; settings: nih3t3, 48 h
Procedure, shortened: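 MTT colorimetric read-out. Cells seeded at 3x10^5 in 100 µL medium and left 24 h to attach. Medium then replaced with fresh medium plus test compound (1 to 30 µM). Incubated 48 h at 37 °C, 5% CO2, 90% humidity. MTT added, 4 h incubation. Formazan dissolved in DMSO, absorbance read at 540 nm. IC50 values calculated.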

[2] = biological target: Acetylcholinesterase (Electrophorus electricus) (UniProt O42275); assay: Inhibition of electric eel AChE using acetylthiocholine iodide as substrate preincubated for 15 mins followed by substrate addition and measured after 15 mins under dark condition by Ellman's method
Procedure, shortened: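 Modified Ellman assay. Electric eel AChE (0.002 mU) was preincubated 15 min at 25 °C with test compound (dissolved in methanol) in 100 mM sodium phosphate buffer, pH 8.0. Acetylthiocholine iodide (0.5 mM) and DTNB were added. After 15 min in the dark, absorbance was read at 412 nm.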

Cholinesterase [3] = biological target: T1, Cholinesterase (Equus caballus, UniProt P81908); assay: (§1) Inhibition of equine serum BChE using […] chloride as substrate preincubated for 15 mins followed by substrate addition and measured after 15 mins under dark condition by Ellman's method
Procedure, shortened: (§2)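 Modified Ellman assay. Equine serum BChE (51.732 mU) was preincubated 15 min at 25 °C with test compound (dissolved in methanol) in 100 mM sodium phosphate buffer, pH 8.0. Butyrylthiocholine chloride (0.5 mM) was added for 15 min in the dark, then DTNB (0.5 mM) was added. Absorbance was read at 412 nm and mean IC50 values were derived.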

[4] = biological target: Cholinesterase (Equus caballus) (UniProt P81908); assay: Inhibition of equine serum BChE using […] chloride as substrate preincubated for 15 mins followed by substrate addition and measured after 15 mins under dark condition by Ellman's method relative to control; set-up: concentration or dose not given beside the values; procedure, shortened: as §2
Cholinesterase [5] = biological target: T1, Cholinesterase; assay: Uncompetitive inhibition of equine serum BChE using varying levels of […] chloride as substrate by Lineweaver-Burk plot analysis
NIH3T3 [6] = assay: Cytotoxicity against mouse 3T3 cells measured after 48 hrs by MTT assay; type: cell-based; settings: NIH3T3, 48 h
Procedure, shortened: (§3)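 Cells seeded at 3x10^5 per well in medium and allowed to attach. After 24 h the medium was replaced with fresh medium plus test compound (1 to 30 µM). Plates were held 48 h at 37 °C, 5% CO2, 90% humidity. MTT was added for 4 h, formazan dissolved in DMSO, and absorbance read at 540 nm. IC50 values were calculated.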

NIH3T3 [7] = assay: Cytotoxicity against mouse 3T3 cells measured after 48 hrs by MTT assay relative to control; type: cell-based; settings: nih3t3, 48 h; procedure, shortened: as §3
[8] = biological target: Cholinesterase (Equus caballus) (UniProt P81908); assay: as §1; procedure, shortened: as §2
Cholinesterase [9] = biological target: T1, Cholinesterase; assay: Mixed inhibition of equine serum BChE using varying levels of […] chloride as substrate by Lineweaver-Burk plot analysis
Procedure, shortened: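 Kinetics for BChE in the Ellman format with varied substrate. Inhibition mode was assigned from Lineweaver-Burk plots, secondary replots (slope vs inhibitor concentration) and Dixon plots. Apparent Km and Vmax were determined.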

[10] = biological target: Cholinesterase (Equus caballus) (UniProt P81908); assay: Potency index, ratio of donepezil IC50 to test compound IC50 for equine serum BChE

Acetylcholinesterase (Electrophorus electricus), sequence (O42275 24-633 limits assumed): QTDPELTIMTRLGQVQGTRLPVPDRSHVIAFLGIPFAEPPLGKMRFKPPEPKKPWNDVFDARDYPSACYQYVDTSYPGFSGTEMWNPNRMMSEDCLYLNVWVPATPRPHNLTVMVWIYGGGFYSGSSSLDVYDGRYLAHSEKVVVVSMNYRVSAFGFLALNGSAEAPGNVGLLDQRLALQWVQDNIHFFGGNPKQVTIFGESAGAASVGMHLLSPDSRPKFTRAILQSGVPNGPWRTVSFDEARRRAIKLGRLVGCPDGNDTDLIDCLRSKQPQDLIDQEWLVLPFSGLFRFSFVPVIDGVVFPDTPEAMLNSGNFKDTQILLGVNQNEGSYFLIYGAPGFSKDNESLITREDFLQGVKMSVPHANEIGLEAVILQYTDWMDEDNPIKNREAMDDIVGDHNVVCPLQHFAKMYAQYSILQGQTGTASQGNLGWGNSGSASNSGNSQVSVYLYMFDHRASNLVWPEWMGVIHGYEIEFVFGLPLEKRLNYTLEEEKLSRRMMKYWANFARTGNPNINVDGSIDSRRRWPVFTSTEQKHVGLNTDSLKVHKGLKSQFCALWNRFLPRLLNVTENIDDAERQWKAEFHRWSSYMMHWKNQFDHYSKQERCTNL
Cholinesterase (Equus caballus), sequence (P81908 whole entry): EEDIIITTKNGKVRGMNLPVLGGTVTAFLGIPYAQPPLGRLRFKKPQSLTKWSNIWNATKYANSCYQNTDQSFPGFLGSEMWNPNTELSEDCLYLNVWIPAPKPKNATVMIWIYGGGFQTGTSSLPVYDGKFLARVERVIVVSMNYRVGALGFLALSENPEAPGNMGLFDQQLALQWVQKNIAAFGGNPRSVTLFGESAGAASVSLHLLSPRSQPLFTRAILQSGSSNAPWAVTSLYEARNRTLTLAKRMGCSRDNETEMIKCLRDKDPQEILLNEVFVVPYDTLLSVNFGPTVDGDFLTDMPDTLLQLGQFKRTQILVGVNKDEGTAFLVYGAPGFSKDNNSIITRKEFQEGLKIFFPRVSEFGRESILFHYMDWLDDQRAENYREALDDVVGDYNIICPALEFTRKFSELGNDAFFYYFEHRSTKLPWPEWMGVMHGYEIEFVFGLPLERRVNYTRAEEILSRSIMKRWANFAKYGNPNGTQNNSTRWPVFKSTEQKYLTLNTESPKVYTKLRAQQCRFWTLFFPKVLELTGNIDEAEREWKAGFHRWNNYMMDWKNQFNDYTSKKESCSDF
T1 sequence (P81908 whole entry): as above

Row | SMILES | Activity (NIH3T3 [1]) [%] | inhibition [2] | IC50 (Cholinesterase [3]) [µM] | inhibition [4] [%] | Ki (Cholinesterase [5]) [µM] | IC50 (NIH3T3 [6]) [µM] | Activity (NIH3T3 [7]) [%] | inhibition [8] | Ki (Cholinesterase [9]) [µM] | Ratio IC50 [10]
1 | O=C(Nc1c(Cl)cccc1Cl)c1c(F)cccc1F | 34 | inactive | 12.6 | 70.6 | 5.6 |  |  |  |  | 
2 | C[C@@H]1C[C@@H]([C@H](O)CC2CC(=O)NC(=O)C2)C(=O)[C@@H](C)C1 [CYCLOHEXIMIDE] |  |  |  |  |  | 0.8 | 95 |  |  | 
3 | CCOc1ccccc1C(=O)Nc1c(Cl)cccc1Cl | 15 | inactive | 6 | 112 |  |  |  |  |  | 
4 | O=C(Nc1c(Cl)cccc1Cl)c1cccc([N+](=O)[O-])c1 | 41 | inactive |  |  |  |  |  | inactive |  | 
5 | COc1ccc(C(=O)Nc2c(Cl)cccc2Cl)cc1 | 32 | inactive | 11.3 | 90.7 |  |  |  |  | 18 | 
6 | O=C(Nc1c(Cl)cccc1Cl)c1ccccc1 | 33 | inactive | 1.3 | 100 |  |  |  |  | 4.4 | 10
7 | O=C(Nc1c(Cl)cccc1Cl)c1ccc(Br)cc1 | 49 | inactive | 0.8 | 84 |  |  |  |  | 2.6 | 
8 | Cc1ccc(C(=O)Nc2c(Cl)cccc2Cl)cc1[N+](=O)[O-] | 40 | inactive | 165 | 69.1 |  |  |  |  |  | 
9 | O=C(Nc1c(Cl)cccc1Cl)c1ccc(F)cc1F | 34 | inactive | 18.7 | 80.7 | 27.6 |  |  |  |  | 
10 | COc1cc(C(=O)Nc2c(Cl)cccc2Cl)cc(OC)c1OC | 48 | inactive | 20.8 | 69.2 | 23.5 |  |  |  |  | 
11 | COc1cccc(C(=O)Nc2c(Cl)cccc2Cl)c1 | 14.8 | inactive | 5.5 | 95.2 |  |  |  |  | 13 | 
12 | O=C(Nc1c(Cl)cccc1Cl)c1ccc(F)cc1 | 29 | inactive | 16.1 | 86.5 |  |  |  |  | 9.9 | 
13 | O=C(Nc1c(Cl)cccc1Cl)c1ccccc1Br | 41 | inactive | 1.1 | 88 | 2.4 |  |  |  |  | 

From ChEMBL document CHEMBL4346761, “Microwave-Assisted Organic Synthesis, structure-activity relationship, kinetics and molecular docking studies of non-cytotoxic benzamide derivatives as selective butyrylcholinesterase inhibitors” (Bioorg Med Chem, 2019)
